GAA850 FXN act – activators of GAA850 frataxin (FXN) promoter. activation, % at 6 µM. HEK293 lucGAA850 FXN promoter luciferase reporter, 24 h; percent of 10 µM SAHA response. 360,000 compounds, 0.56% hits. AID 540364;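 active = activation above the average of all compounds screened plus 3 SD, cutoff fixed separately per campaign, cut at about 7.5% in these data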
AHR activator – activates the human aryl hydrocarbon receptor | 320,000 compounds, 2.5% hits | P35869 | AHR-responsive luciferase reporter cells, luminescence | activation, % at 5 µM; in the data active = activation above about 47%
Target sequence (P35869 whole entry, looked up): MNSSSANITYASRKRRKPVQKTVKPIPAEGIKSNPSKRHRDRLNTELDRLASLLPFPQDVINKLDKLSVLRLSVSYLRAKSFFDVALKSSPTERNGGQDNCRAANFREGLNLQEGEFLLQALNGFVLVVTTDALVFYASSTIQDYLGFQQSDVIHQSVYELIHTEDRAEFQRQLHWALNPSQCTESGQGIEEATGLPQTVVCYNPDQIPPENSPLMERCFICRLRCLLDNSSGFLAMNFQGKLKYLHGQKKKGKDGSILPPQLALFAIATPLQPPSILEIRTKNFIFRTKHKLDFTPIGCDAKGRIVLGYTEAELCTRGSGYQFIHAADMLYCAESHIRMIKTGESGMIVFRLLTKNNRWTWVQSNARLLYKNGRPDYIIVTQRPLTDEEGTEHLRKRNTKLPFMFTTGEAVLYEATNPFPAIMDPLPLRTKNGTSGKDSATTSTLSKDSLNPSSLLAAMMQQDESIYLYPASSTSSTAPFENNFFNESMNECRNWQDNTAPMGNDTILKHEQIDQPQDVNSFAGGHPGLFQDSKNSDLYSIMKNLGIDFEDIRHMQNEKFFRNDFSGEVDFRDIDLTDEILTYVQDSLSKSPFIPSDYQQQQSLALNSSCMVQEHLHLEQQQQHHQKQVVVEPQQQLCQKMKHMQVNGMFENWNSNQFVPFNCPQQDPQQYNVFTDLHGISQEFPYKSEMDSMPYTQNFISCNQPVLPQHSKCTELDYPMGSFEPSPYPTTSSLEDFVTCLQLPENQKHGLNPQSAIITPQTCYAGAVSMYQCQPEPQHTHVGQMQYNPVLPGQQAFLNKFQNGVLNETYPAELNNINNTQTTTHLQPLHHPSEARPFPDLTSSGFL
HTR2A ag – agonists of mouse serotonin 5-HT2A receptor (HTR2A); P35363; CHO-K1 mHTR2A beta-arrestin complementation, luminescence; percent of 30 µM serotonin response; activation, % at 7.6 µM; 360,000 compounds, 0.66% hits;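 active = activation above a run cutoff, the mean activation of all tested compounds plus 3 SD, cut at about 14% in these data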
MC4R barr agon – activates human MC4R beta-arrestin recruitment; U2OS MC4R beta-arrestin complementation, luminescence; percent of melanotan II response, DMSO zero; activation, % at 8.9 µM; 360,000 compounds, 0.98% hits; AID 540308;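 active = activation above a per-plate cutoff, the mean activation of sample wells on that plate plus 3 SD, cut at about 8% in these data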
MC4R antag cAMP – antagonists of human melanocortin 4 receptor (MC4R) | P32245 | 360,000 compounds, 0.48% hits | AID 540295 | inhibition, % at 6.5 µM | MC4R-expressing cells, MTII-stimulated cAMP, LANCE TR-FRET;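 active = inhibition above its plate's cutoff, the mean of tested wells on that plate plus 3 SD, cut at about 29% in these data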
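Assay system: U2OS cells stably expressing human melanocortin 4 receptor (MC4R) / Dosing: 6.5 µM / Timing: compound 30 min, challenge 1 h, detection 1 h / Measured by: Eu-cAMP/anti-cAMP TR-FRET, emission 671 nm / Replicates: singlicate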
cAMP nonselect – U2OS forskolin cAMP inhibition counter-screen; shares compounds with MC4R antag cAMP; parental U2OS, LANCE TR-FRET; inhibition, % at 6.5 µM; 1,600 compounds, 26% hits;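 active = mean inhibition over triplicates above the low-control well mean plus 3 SD, set per campaign, cut at about 13% in these data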;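 note: signal is single emission at 671 nm which falls as cellular cAMP rises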
MC4R antag conf – human MC4R cAMP antagonism confirmation; shares compounds with MC4R antag cAMP; MC4R-expressing cells, MTII-stimulated cAMP, TR-FRET; inhibition, % at 6.5 µM; 1,600 compounds, 27% hits; AID 602195; in the data active = inhibition above about 29%
Numbers stand for hits; n = inactive; x = no result given; ! = not active in a repeat. This is a sample that favours compounds with a hit; in the whole collection about 4.7% have one here.

SMILES | GAA850 FXN act | AHR activator | HTR2A ag | MC4R barr agon | MC4R antag cAMP | cAMP nonselect | MC4R antag conf
Cc1ccc(S(=O)(=O)NCC(=O)OCC(=O)Nc2ccccc2OC(F)F)cc1 | n | n | n | n | 33 | 13 | 29
Cc1ccc(S(=O)(=O)NCC(=O)NCC(=O)OCc2c(F)cccc2Cl)cc1 | n | n | n | n | 33 | 27 | 40
COc1ccc(Oc2c(Cl)cnn(-c3ccc(C)cc3)c2=O)cc1 | n | n | n | n | 59.5 | 36.4 | 82.5
CCOC(=O)c1c(NC(=O)CSc2nc3cc(Cl)ccc3c(=O)n2Cc2ccco2)sc(C(=O)N(C)C)c1C | n | n | n | n | 31 | n | n
C=CCOC(=O)C1=C[C@@H](C2CCCCC2)C[C@@H](OCc2ccc(CO)cc2)O1 | n | n | n | n | n | x | x
NC(Cc1ccc(C(F)(F)F)cc1)c1csc(Nc2nncc3ccccc23)n1 (stereo not given) | n | x | n | n | 35 | 21 | n
C=C1C(=O)O[C@H]2C[C@]3(C)C([C@@H](OC(=O)/C(C)=C/C)[C@H]12)[C@](C)(O)CC[C@H]3O (stereo not given in full) | n | n | n | n | n | x | x
CC1(C(=O)N/N=C/c2c(F)c(F)c(F)c(F)c2F)CC1(Cl)Cl (stereo not given) | n | n | n | n | 32 | n | 54
OCCN1CCN(c2ncnc3c2ncn3[C@H]2CN(Cc3ccc(F)cc3)C[C@@H](CO)O2)CC1 | n | x | n | n | n | x | x
CCc1ccccc1N(CC(=O)NCc1ccco1)C(=O)CCC(=O)Nc1ccccn1 | n | n | n | n | 31 | n | n
CCCOc1ccc(-c2c(C(=O)N/N=C/c3ccccc3)nnn2-c2nonc2N)cc1 | n | n | n | n | 30.4 | n | n
CCCCn1nnnc1C(c1ccccc1)N1CCN(c2cc(C)ccc2C)CC1 (stereo not given) | x | x | n | x | x | x | x
CCc1nc2c(OCCn3cccc3)cccn2c1N(C)C(=O)c1ccc(OC)cc1 | n | x | n | n | n | x | x
CCOc1cc(/C=N/Nc2nncc(-c3ccccc3)n2)ccc1O | n | n | n | n | n | x | x
COc1ccc(-c2csc(NC(=O)c3ccc(N4C(=O)CCC4=O)cc3)n2)cc1 | n | n | n | n | 50 | 25 | 42
CCn1cc(CCC(=O)NCc2cccc(OC)c2OC)c2ccccc21 | n | n | n | n | 31 | n | n
O=S(=O)(c1ccccc1)N1CCN(c2nnc(-c3ccccc3)c3ccccc23)CC1 | n | n | n | n | 30 | n | n
CC(=O)NCC(c1cccs1)S(=O)(=O)c1ccc(F)cc1 (stereo not given) | n | n | n | n | 33 | n | n
COc1ccc(-c2cc(C(=O)Nc3ccc(Br)cc3)no2)cc1 | n | n | n | n | 28.8 | n | n
COc1ccc(NC(=O)C2Cc3c(-c4ccccc4Oc4ccccc4)ccnc3O2)cc1OC (stereo not given) | n | x | n | n | n | x | x
O=[N+]([O-])c1ccccc1N=Nc1c(O)[nH]c2ccc(F)cc12 | n | x | n | n | n | x | x
Oc1[nH]c2ccccc2c1N=NC(=S)NCC1CCCO1 (stereo not given) | n | n | n | n | n | x | x
CC(C)OC(=O)N(C)C[C@@H]1OCc2ccccc2-c2c(n(C)c3ccccc23)C(=O)N([C@@H](C)CO)C[C@H]1C | n | x | n | n | n | x | x
CC(NC(=O)c1ccc(OC2CCN(Cc3ccccn3)CC2)cc1)c1nccs1 (stereo not given) | n | n | n | n | 29 | n | n
O=C(Nc1ccc(F)cc1)c1ccc(=O)[nH]n1 | n | n | n | n | n | x | x
SMILES | GAA850 FXN act | AHR activator | HTR2A ag | MC4R barr agon | MC4R antag cAMP | cAMP nonselect | MC4R antag conf
Cc1cc(Sc2ncnc(N)c2[N+](=O)[O-])ncn1 | n | n | n | n | 38 | 16 | 36
CCS(=O)(=O)N1Cc2ccccc2CC1C(=O)N(C)Cc1ccc(OC)c(F)c1 (stereo not given) | n | n | n | n | 34 | n | n
CCOC(=O)C1=CC[C@@H](c2ccccc2)N(S(=O)(=O)c2ccc(C)cc2)[C@H]1C=C(C)C | x | x | n | x | x | x | x
CCCCC(=NCCc1c(C)[nH]c2ccc(OC)cc12)C1=C(O)CC(c2ccccc2)CC1=O (stereo not given) | n | n | n | n | n | x | x
Cc1ccc(-c2cc(C(=O)O)c3cc(Br)ccc3n2)s1 | n | x | n | n | 36.3 | 16.3 | 30.9!
CCOC(=O)Cc1nnc(NC(=O)CCc2ccccc2)s1 | n | n | n | n | n | x | x
CC(C)(C)NC(=O)C(c1ccccc1)n1c(=O)c(-c2ccco2)nc2ccccc21 (stereo not given) | x | x | n | x | x | x | x
Nc1nc(NCc2ccccc2)nc(NCc2ccccc2)c1[N+](=O)[O-] | n | n | n | n | n | x | x
O=Cc1cccn1Cc1ccccc1[N+](=O)[O-] | n | n | n | n | n | x | x
CCOc1ccc(NC(=O)CN(C)C(=O)c2ccccc2OCCOc2ccccc2)cc1OCC | n | n | n | n | n | x | x
O=C1CC(c2c[nH]c3ccccc23)C(=O)N1c1ccccc1 (stereo not given) | n | n | n | n | n | x | x
O=C(COC(=O)c1cc(S(=O)(=O)N2CCOCC2)ccc1O)Nc1cc(S(=O)(=O)N2CCCC2)ccc1Cl | n | n | n | n | 30 | n | n
Cc1ccc(S(=O)(=O)C=CS(=O)(=O)c2ccc(C)cc2)cc1 | n | x | n | n | 42 | n | n
CC(=O)N1CCN(c2cc(N3CCCC3)c(F)cc2[N+](=O)[O-])CC1 | n | n | n | n | n | x | x
S=c1[nH]nc(-c2ccccn2)n1/N=C/c1ccc(-c2ccccc2Br)o1 | n | x | n | n | 94 | 58 | 126
COc1ccc(CCNC(=O)CC2Nc3ccccc3NC2=O)cc1OC (stereo not given) | n | n | n | n | n | x | x
N/C(=N\OC(=O)c1ccc(Cl)cc1)c1ccc(Cl)cc1 | n | n | n | n | n | x | x
Cc1cc(C)nc(NS(=O)(=O)c2ccc(NC(=O)Cc3ccccc3)cc2)n1 | n | n | n | n | 35 | n | n
COc1ccccc1CNC(=O)c1cccnc1 | n | n | n | n | n | x | x
Cc1ccc(-n2nc3ccc(NC(=S)NC(=O)/C=C/c4ccco4)cc3n2)cc1 | n | n | n | n | 41 | n | n
